Key:
PMM cytotoxicity = assay type: cell-based, mouse; conditions: Swiss, mouse
[1] = system: T. b. brucei (Squib 427 strain); experiment: In vitro activity against T. b. brucei; assay type: cell-based; conditions: Trypanosoma brucei, read-out: T. b. bruc. EC50
[2] = system: L. infantum MHOM/MA (BE)/67; assay type: cell-based, Leishmania infantum
Summary of the method: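 Intracellular amastigotes of hamster spleen origin infected Swiss mouse peritoneal macrophages (elicited 2 days with 2% potato starch), in RPMI-1640 with 5% inactivated FCS, at 37 °C and 5% CO2, 4.5×10^5 parasites/well. Test compound (ten 4-fold dilutions, top 64 μM, <1% DMSO) was added 2 h post-infection. After 5 days, amastigotes/macrophage were counted after 10% Giemsa. IC50 was derived from % reduction versus controls; mean ± SEM, 2–4 experiments. Miltefosine reference.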

MRC-5SV2 cytotoxicity = assay type: cell-based, human; conditions: human, MRC-5SV2 cells
Summary of the method: (§1)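 MRC-5SV2 cells (3×10^4 cells/mL) in MEM with Earl's salts, L-glutamine, NaHCO3 and 5% inactivated FCS, at 37 °C and 5% CO2. Exposure to test compound (ten 4-fold dilutions, top 64 μM, <1% DMSO) lasted 3 days. Resazurin was then added for 4 h at 37 °C, with fluorescence read at ex 550/em 590 nm. CC50 from % reduction relative to untreated (100%) and medium-only (0%) controls.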

[3] = system: T. cruzi Tulahuen CL2 β-galactosidase strain; experiment: In vitro activity against T. cruzi intracellular amastigotes in MRC-5SV2 cells; assay type: cell-based; conditions: Trypanosoma cruzi, MRC-5 SV2, 168 h, read-out: T. cruzi EC50
Summary of the method: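 Nifurtimox-sensitive Tulahuen CL2 β-galactosidase parasites infected MRC-5SV2 fibroblasts in MEM with 200 mM L-glutamine, 16.5 mM NaHCO3 and 5% inactivated FCS, at 37 °C and 5% CO2. Wells held 4×10^3 cells and 4×10^4 parasites. Test compound was given as ten 4-fold dilutions (top 64 μM, <1% DMSO) for 7 days. CPRG was then added for 4 h at 37 °C and absorbance read at 540 nm. IC50 from % reduction versus untreated-infected controls; mean ± SEM, 2–4 experiments. Benznidazole reference.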

[4] = system: T. b. rhodesiense (STIB-900 strain); experiment: In vitro activity against T. b. rhodesiense; assay type: cell-based; conditions: Trypanosoma brucei, read-out: T. b. rhod. EC50
Summary of the method: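 STIB-900 parasites, axenic in HMI-9 with 10% FBS at 37 °C and 5% CO2, seeded at 4×10^3 parasites/well. Test compound was given as ten 4-fold dilutions (top 64 μM, <1% DMSO). Growth period […], then resazurin added and fluorescence measured after 24 h. IC50 from a sigmoid variable-slope fit versus untreated controls; mean ± SEM, 2–4 experiments. Suramin as reference.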

MRC-5SV2 cells = experiment: MRC-5SV2 cytotoxicity; assay type: cell-based, human; conditions: read-out: MRC-5 CC50, 3 days incubation
Summary of the method: as §1

[5] = Microsomal stability assay, human; assay type: in vitro ADME; conditions: pooled human liver microsomes (microsomal (S9) fractions), % remaining parent compound; for remaining at 0 h: 0 min; for remaining at 0.25 h: 15 min; for remaining at 0.5 h: 30 min; for remaining at 1 h: 60 min
[6] = Microsomal stability assay, hamster; assay type: in vitro ADME; conditions: hamster microsomal (S9) fractions, % remaining parent compound; for remaining at 0 h: 0 min; for remaining at 0.25 h: 15 min; for remaining at 0.5 h: 30 min; for remaining at 1 h: 60 min
[7] = system: primary peritoneal mouse macrophages (PMM); experiment: PMM cytotoxicity; assay type: cell-based; conditions: read-out: PMM CC50; primary peritoneal mouse macrophages
[8] = PMM CC50, primary peritoneal mouse macrophages
[9] = MRC-5 CC50, MRC-5SV2 cells, 3 days incubation

With `Cc1ncnc2c1c(C1=CCN(C)CC1)cn2[C@@H]1O[C@H](CO)[C@@H](O)[C@H]1O` [compound 23] the CC50 at 5 days (PMM cytotoxicity) was greater than 64 µM, the EC50 [1] was greater than 64 µM and the EC50 ([2]; Leishmania infantum, Macrophage, in Mus musculus, 120 h, read-out: L. inf. EC50) was greater than 64 µM. It also gave a CC50 at 3 days (MRC-5SV2 cytotoxicity) greater than 64 µM, an EC50 [3] greater than 64 µM and an EC50 [4] greater than 64 µM.
In the case of `CCOc1ncnc2c1c(CC)cn2[C@@H]1O[C@H](CO)[C@@H](O)[C@H]1O` [compound 42], the CC50 at 5 days (PMM cytotoxicity; [8]) is reported as greater than 64 µM, the EC50 [1] is reported as 1.25 ± 0.06 µM and the CC50 at 3 days (MRC-5SV2 cytotoxicity; [9]) is reported as 52.5 µM. For the same molecule, the CC50 (MRC-5SV2 cells) was greater than 64 µM, the EC50 [3] was 7.71 ± 0.91 µM and the EC50 [4] was 2.06 ± 0.51 µM.
In the case of `CCc1cn([C@@H]2O[C@H](CO)[C@@H](O)[C@H]2O)c2ncnc(N)c12` [compound 39, 7-ethyl-7-deazaadenosine], the CC50 at 5 days (PMM cytotoxicity; [8]) is reported as greater than 64 µM, the EC50 [1] is reported as 0.65 ± 0.02 µM and the CC50 at 3 days (MRC-5SV2 cytotoxicity; [9]) is reported as 50.4 µM. It also gave a CC50 (MRC-5SV2 cells) greater than 64 µM, an EC50 [3] of 0.99 ± 0.25 µM and an EC50 [4] of 0.5 ± 0.03 µM.
Molecule `CCc1cn([C@@H]2O[C@H](CO)[C@@H](O)[C@H]2O)c2ncnc(C)c12` [compound 13] has a CC50 at 5 days (PMM cytotoxicity; [8]) greater than 64 µM, a remaining at 0 h ([5]; CYP – NADPH (Phase-I)) of 100% and a remaining at 0.25 h ([5]; CYP – NADPH (Phase-I)) of 89%. For the same molecule, the remaining at 0.5 h ([5]; CYP – NADPH (Phase-I)) was 92%, the remaining at 1 h ([5]; CYP – NADPH (Phase-I)) was 96% and the remaining at 0 h ([5]; UGT Enz. (Phase-II)) was 100%. It also gave a remaining at 0.25 h ([5]; UGT Enz. (Phase-II)) of 105%, a remaining at 0.5 h ([5]; UGT Enz. (Phase-II)) of 102% and a remaining at 1 h ([5]; UGT Enz. (Phase-II)) of 96%. The EC50 [1] was 0.75 ± 0.18 µM, the remaining at 0 h ([6]; CYP – NADPH (Phase-I)) was 100% and the remaining at 0.25 h ([6]; CYP – NADPH (Phase-I)) was 93%. The remaining at 0.5 h ([6]; CYP – NADPH (Phase-I)) was 102%, the remaining at 1 h ([6]; CYP – NADPH (Phase-I)) was 91% and the remaining at 0 h ([6]; UGT Enz. (Phase-II)) was 100%. For the same molecule, the remaining at 0.25 h ([6]; UGT Enz. (Phase-II)) was 101%, the remaining at 0.5 h ([6]; UGT Enz. (Phase-II)) was 103% and the remaining at 1 h ([6]; UGT Enz. (Phase-II)) was 108%. For the same molecule, the “fold improved activity against L. infantum compared to the 7-methyl analogue 9” value ([2]; versus compound 9) was 8 fold, the CC50 at 3 days (MRC-5SV2 cytotoxicity; [9]) was greater than 64 µM and the EC50 [3] was 2.54 ± 0.47 µM. For the same molecule, the EC50 [4] was 0.43 ± 0.06 µM.
`Cc1ncnc2c1c(Cl)cn2[C@@H]1O[C@H](CO)[C@@H](O)[C@H]1O` [compound 7] showed a CC50 at 5 days (PMM cytotoxicity; [8]) greater than 64 µM, a CC50 [7] of 32 µM and a remaining at 0 h ([5]; CYP – NADPH (Phase-I)) of 100%. It also gave a remaining at 0.25 h ([5]; CYP – NADPH (Phase-I)) of 96%, a remaining at 0.5 h ([5]; CYP – NADPH (Phase-I)) of 97% and a remaining at 1 h ([5]; CYP – NADPH (Phase-I)) of 96%. The remaining at 0 h ([5]; UGT Enz. (Phase-II)) was 100%, the remaining at 0.25 h ([5]; UGT Enz. (Phase-II)) was 102% and the remaining at 0.5 h ([5]; UGT Enz. (Phase-II)) was 97%. The remaining at 1 h ([5]; UGT Enz. (Phase-II)) was 96%, the EC50 [1] was 4.78 ± 2.19 µM and the remaining at 0 h ([6]; CYP – NADPH (Phase-I)) was 100%. For the same molecule, the remaining at 0.25 h ([6]; CYP – NADPH (Phase-I)) was 95%, the remaining at 0.5 h ([6]; CYP – NADPH (Phase-I)) was 93% and the remaining at 1 h ([6]; CYP – NADPH (Phase-I)) was 93%. The remaining at 0 h ([6]; UGT Enz. (Phase-II)) was 100%, the remaining at 0.25 h ([6]; UGT Enz. (Phase-II)) was 96% and the remaining at 0.5 h ([6]; UGT Enz. (Phase-II)) was 100%. It also gave a remaining at 1 h ([6]; UGT Enz. (Phase-II)) of 102%, a CC50 at 3 days (MRC-5SV2 cytotoxicity; [9]) of 54.8 ± 2.52 µM and an EC50 [3] of 3.61 ± 1.24 µM. The EC50 [4] was 0.84 ± 0.63 µM.

— article PMC8358123 (International Journal for Parasitology: Drugs and Drug …, 2021)
